≈ marks a conversion by molar mass, not a printed value. Calls of active or inactive are those of the source. The rule behind the calls is not given here.
Columns and labels:
[1] = test system: Globisporangium irregulare; assay: Antiparasitic activity against Pythium irregulare assessed as culture diameter at 0.75 mg/ml after 24 hr; type: functional
Procedure, shortened: (§1)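 P. irregulare: 3-mm agar plugs from 1-week cultures (20 °C, dark) were placed in wells with water plus test solution in DMSO (final 2% DMSO). Exposure was 24 h at 25 °C in the dark. Plugs were then rinsed, blotted and placed on PDA with 250 mg/L ampicillin. Colony diameter was measured after 48 h at 20 °C, excluding dead plugs, and expressed as % of the water control. EC50 was derived by regression. Eight wells per concentration.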

[2] = test system: Globisporangium irregulare; assay: Antiparasitic activity against Pythium irregulare assessed as culture diameter at 0.5 mg/ml after 24 hr; type: functional; procedure, shortened: as §1
[3] = test system: Globisporangium irregulare; assay: Antiparasitic activity against Pythium irregulare assessed as culture diameter at 0.3 mg/ml after 24 hr; type: functional; procedure, shortened: as §1
[4] = test system: Globisporangium irregulare; assay: Antiparasitic activity against Pythium irregulare assessed as culture diameter at 0.15 mg/ml after 24 hr; type: functional; procedure, shortened: as §1
[5] = test system: Globisporangium irregulare; assay: Antiparasitic activity against Pythium irregulare assessed as culture diameter at 0.05 mg/ml after 24 hr; type: functional; procedure, shortened: as §1
[6] = test system: Globisporangium irregulare; assay: Antiparasitic activity against Pythium irregulare assessed as culture diameter after 24 hr; type: functional, organism-based; procedure, shortened: as §1
[7] = test system: Globisporangium irregulare; assay: Antiparasitic activity against Pythium irregulare assessed as culture diameter at <= 0.3 mg/ml after 24 hr; type: functional, organism-based; procedure, shortened: as §1
[8] = test system: Meloidogyne hapla; assay: Antiparasitic activity against Meloidogyne hapla J2 assessed as larvicidal activity for 24 hr measured after replacement with water; type: functional, organism-based; settings: J2, 24 h
Procedure, shortened: (§2)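 M. hapla J2 (tomato-cultured isolate) in 96-well plates, 40–60 J2 per well in water with test solution in DMSO (final DMSO 2% v/v). Incubated covered in the dark at 25 °C for 24 h, then mortality scored visually. Compounds were then removed and replaced with water, and mortality was rescored after another 24 h. EC50 was taken from dose-response regression. Eight wells per concentration; experiments were run at least twice.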

[9] = test system: Meloidogyne hapla; assay: Antiparasitic activity against Meloidogyne hapla J2 assessed as larvicidal activity after 24 hr; type: functional, organism-based; settings: J2, 24 h; procedure, shortened: as §2
[10] = test system: Verticillium dahliae; assay: Antiparasitic activity against Verticillium dahliae assessed as culture diameter after 24 hr; type: functional, organism-based
Procedure, shortened: (§3)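 V. dahliae: 3-mm plugs from 3-week cultures (20 °C, dark) were exposed for 24 h at 25 °C in wells of water with 2% DMSO and test compound. Plugs were then rinsed, blotted and plated on PDA with 250 mg/L ampicillin. Diameter was measured after 1 week at 20 °C, excluding non-growing plugs, and expressed as % of the water control. Eight wells per concentration.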

[11] = test system: Globisporangium irregulare; assay: Antiparasitic activity against Pythium irregulare assessed as culture morality after 24 hr; type: functional, organism-based
Procedure, shortened: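 P. irregulare plugs were exposed in wells to compounds in 2% DMSO for 24 h at 25 °C, then rinsed and plated on ampicillin-amended PDA. Plugs failing to grow were counted as dead, giving percentage mortality per treatment. EC50 was estimated from dose-response regression. Eight replicate wells per concentration; experiments were run at least twice.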

[12] = test system: Verticillium dahliae; assay: Antiparasitic activity against Verticillium dahliae assessed as culture diameter at 0.2 mg/ml after 24 hr; type: functional; procedure, shortened: as §3
[13] = test system: Verticillium dahliae; assay: Antiparasitic activity against Verticillium dahliae assessed as culture diameter at 0.1 mg/ml after 24 hr; type: functional; procedure, shortened: as §3
[14] = test system: Verticillium dahliae; assay: Antiparasitic activity against Verticillium dahliae assessed as culture diameter at 0.08 mg/ml after 24 hr; type: functional; procedure, shortened: as §3
[15] = test system: Verticillium dahliae; assay: Antiparasitic activity against Verticillium dahliae assessed as culture diameter at 0.05 mg/ml after 24 hr; type: functional; procedure, shortened: as §3
[16] = test system: Verticillium dahliae; assay: Antiparasitic activity against Verticillium dahliae assessed as culture diameter at 0.03 mg/ml after 24 hr; type: functional; procedure, shortened: as §3
[17] = test system: Verticillium dahliae; assay: Antiparasitic activity against Verticillium dahliae assessed as culture diameter at 0.02 mg/ml after 24 hr; type: functional; procedure, shortened: as §3
[18] = test system: Verticillium dahliae; assay: Antiparasitic activity against Verticillium dahliae assessed as culture diameter at 0.01 mg/ml after 24 hr; type: functional; procedure, shortened: as §3
[19] = test system: Verticillium dahliae; assay: Antiparasitic activity against Verticillium dahliae assessed as culture diameter at 0.005 mg/ml after 24 hr; type: functional; procedure, shortened: as §3
[20] = test system: Verticillium dahliae; assay: Antiparasitic activity against Verticillium dahliae assessed as culture diameter at 0.001 mg/ml after 24 hr; type: functional; procedure, shortened: as §3
[21] = test system: Globisporangium irregulare; assay: Antiparasitic activity against Pythium irregulare assessed as culture diameter at 0.2 mg/ml after 24 hr; type: functional; procedure, shortened: as §1
[22] = test system: Globisporangium irregulare; assay: Antiparasitic activity against Pythium irregulare assessed as culture diameter at 0.1 mg/ml after 24 hr; type: functional; procedure, shortened: as §1
[23] = test system: Globisporangium irregulare; assay: Antiparasitic activity against Pythium irregulare assessed as culture diameter at 0.075 mg/ml after 24 hr; type: functional; procedure, shortened: as §1
[24] = test system: Globisporangium irregulare; assay: Antiparasitic activity against Pythium irregulare assessed as culture diameter at 0.025 mg/ml after 24 hr; type: functional; procedure, shortened: as §1

Compound: COc1cccc(CC(N)=S)c1
- mortality at 750 µg/mL [1]: 0%
- mortality at 500 µg/mL [2]: 0%
- mortality at 300 µg/mL [3]: 0%
- mortality at 150 µg/mL [4]: 0%
- mortality at 50 µg/mL [5]: 0%
- EC50 [6]: 750 µg/mL (≈ 4140 µM)
- Activity [7]: inactive
- EC50 [8]: 584 µg/mL (≈ 3220 µM)
- EC50 [9]: 245 µg/mL (≈ 1350 µM)

Compound: COc1cccc(CN=C=S)c1 [3-METHOXYBENXYL ISOTHIOCYANATE]
- EC50 [10]: 100 µg/mL (≈ 558 µM)
- EC50 [11]: 50 µg/mL (≈ 279 µM)
- mortality at 200 µg/mL [12]: 69%
- mortality at 100 µg/mL [13]: 50%
- mortality at 80 µg/mL [14]: 7%
- mortality at 50 µg/mL [15]: 19%
- mortality at 30 µg/mL [16]: 0%
- mortality at 20 µg/mL [17]: 0%
- mortality at 10 µg/mL [18]: 0%
- mortality at 5 µg/mL [19]: 0%
- mortality at 1 µg/mL [20]: 0%
- mortality at 200 µg/mL [21]: 88%
- mortality at 150 µg/mL [4]: 88%
- mortality at 100 µg/mL [22]: 63%
- mortality at 75 µg/mL [23]: 56%
- mortality at 50 µg/mL [5]: 54%
- mortality at 25 µg/mL [24]: 0%
- EC50 [8]: 3 µg/mL (≈ 16.7 µM)
- EC50 [9]: 2 µg/mL (≈ 11.2 µM)

Reference: ChEMBL document CHEMBL3046167, “Activity of meadowfoam (Limnanthes alba) seed meal glucolimnanthin degradation products against soilborne pathogens” (J Agric Food Chem, 2012)
